Active and inactive are the calls of the source. The rule behind the calls is not given here.
How the values were obtained:
[1] = target: T1, Urokinase-type plasminogen activator (Homo sapiens, UniProt P00749); test: Inhibition of human kidney uPA using Z-Gly-Gly-Arg-AMC as substrate measured over 15 mins by fluorescence assay
[2] = target: T2, Epithelial sodium channel subunit alpha (Homo sapiens, UniProt P37088); test: (§1) Inhibition of S-3969-stimulated recombinant human ENaC alpha subunit expressed in HEK293 cells at 10 uM preincubated for 5 mins followed by S-3969 stimulation by FLIPR assay; assay type: cell-based; settings: hek293, 10 µM
T2 sequence (P37088 whole entry): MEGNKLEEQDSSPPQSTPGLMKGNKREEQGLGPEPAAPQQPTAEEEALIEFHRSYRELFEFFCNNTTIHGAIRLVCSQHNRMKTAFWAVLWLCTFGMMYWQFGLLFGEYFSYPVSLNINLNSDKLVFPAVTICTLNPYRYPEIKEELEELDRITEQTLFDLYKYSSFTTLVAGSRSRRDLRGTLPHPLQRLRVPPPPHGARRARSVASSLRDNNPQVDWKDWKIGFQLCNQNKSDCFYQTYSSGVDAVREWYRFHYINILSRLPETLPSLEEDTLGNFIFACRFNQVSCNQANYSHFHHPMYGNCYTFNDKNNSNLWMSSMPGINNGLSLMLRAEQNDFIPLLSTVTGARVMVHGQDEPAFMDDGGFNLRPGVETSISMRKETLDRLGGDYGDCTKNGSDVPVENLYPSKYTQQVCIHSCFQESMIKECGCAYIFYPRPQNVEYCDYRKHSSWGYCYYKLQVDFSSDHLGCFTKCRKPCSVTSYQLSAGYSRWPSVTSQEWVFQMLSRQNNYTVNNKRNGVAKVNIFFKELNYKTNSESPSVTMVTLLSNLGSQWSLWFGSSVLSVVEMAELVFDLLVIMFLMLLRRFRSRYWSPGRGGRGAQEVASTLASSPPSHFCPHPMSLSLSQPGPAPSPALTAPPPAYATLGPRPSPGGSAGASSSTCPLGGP
Summary of the method: (§2)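 HEK-293 cells transfected with human ENaC α, β and γ cDNA together, plated at 20 000 cells/well, incubated overnight at 37 °C. Loaded with membrane-potential red dye for 30 min at 37 °C. Compound preincubated 5 min in HEPES-buffered salt solution (pH 7.4, 0.3% DMSO), then stimulated with 1 µM S-3969, read on FLIPR. Signal normalized to agonist alone (100%) and agonist plus 30 µM benzamil (0%). n = 4 wells.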

[3] = target: T3, Epithelial sodium channel subunit beta (Homo sapiens, UniProt P51168); test: (§3) Inhibition of S-3969-stimulated recombinant human ENaC beta subunit expressed in HEK293 cells at 10 uM preincubated for 5 mins followed by S-3969 stimulation by FLIPR assay; assay type: cell-based; settings: hek293, 10 µM; summary of the method: as §2
T3 sequence (P51168 whole entry): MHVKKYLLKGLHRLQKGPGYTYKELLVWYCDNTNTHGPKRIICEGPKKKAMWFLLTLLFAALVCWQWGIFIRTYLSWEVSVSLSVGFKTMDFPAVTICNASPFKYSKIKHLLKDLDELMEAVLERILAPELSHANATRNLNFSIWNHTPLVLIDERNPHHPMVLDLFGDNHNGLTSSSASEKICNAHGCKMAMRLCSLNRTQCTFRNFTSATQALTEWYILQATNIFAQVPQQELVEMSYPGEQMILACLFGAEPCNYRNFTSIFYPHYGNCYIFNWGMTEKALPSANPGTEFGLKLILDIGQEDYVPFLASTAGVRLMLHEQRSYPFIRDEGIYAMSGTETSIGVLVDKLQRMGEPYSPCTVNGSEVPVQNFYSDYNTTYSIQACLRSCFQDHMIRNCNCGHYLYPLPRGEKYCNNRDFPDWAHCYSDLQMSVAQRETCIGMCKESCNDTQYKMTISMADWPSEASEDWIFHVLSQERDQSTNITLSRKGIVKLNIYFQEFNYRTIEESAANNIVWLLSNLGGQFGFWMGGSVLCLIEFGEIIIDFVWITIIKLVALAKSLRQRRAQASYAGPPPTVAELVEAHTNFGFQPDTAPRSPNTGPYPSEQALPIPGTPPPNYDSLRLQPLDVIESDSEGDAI

[4] = target: T4, Epithelial sodium channel subunit gamma (Homo sapiens, UniProt P51170); test: (§4) Inhibition of S-3969-stimulated recombinant human ENaC gamma subunit expressed in HEK293 cells at 10 uM preincubated for 5 mins followed by S-3969 stimulation by FLIPR assay; assay type: cell-based; settings: hek293, 10 µM; summary of the method: as §2
T4 sequence (P51170 whole entry): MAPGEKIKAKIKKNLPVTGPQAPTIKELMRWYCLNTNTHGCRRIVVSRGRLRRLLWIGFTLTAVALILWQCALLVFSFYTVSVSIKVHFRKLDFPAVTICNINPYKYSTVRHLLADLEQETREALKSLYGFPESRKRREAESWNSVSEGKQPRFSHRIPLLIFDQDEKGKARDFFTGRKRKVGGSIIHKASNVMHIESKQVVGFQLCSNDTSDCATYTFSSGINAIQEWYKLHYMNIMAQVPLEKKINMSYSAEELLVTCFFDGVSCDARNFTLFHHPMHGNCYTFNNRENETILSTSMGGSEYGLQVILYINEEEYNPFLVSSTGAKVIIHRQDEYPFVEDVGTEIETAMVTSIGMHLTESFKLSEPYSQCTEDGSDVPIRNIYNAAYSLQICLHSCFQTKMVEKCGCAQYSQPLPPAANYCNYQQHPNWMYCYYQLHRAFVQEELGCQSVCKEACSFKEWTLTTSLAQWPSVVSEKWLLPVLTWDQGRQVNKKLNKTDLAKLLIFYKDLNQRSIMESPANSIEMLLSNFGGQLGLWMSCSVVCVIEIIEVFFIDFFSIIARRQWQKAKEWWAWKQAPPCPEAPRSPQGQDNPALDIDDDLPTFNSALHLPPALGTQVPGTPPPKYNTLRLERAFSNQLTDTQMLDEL

[5] = target: T1, Urokinase-type plasminogen activator; test: Inhibition of human kidney uPA using chromogenic H-D-Ile-L-Pro-L-Arg-p-nitoraniline as substrate by fluorescence assay
Summary of the method: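 Enzyme was uPA from human kidney cells at 10 nM final. […] Absorbance change at 405 nm gave initial rates. IC50 from a sigmoidal fit of % residual activity vs log concentration.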

[6] = target: Tissue-type plasminogen activator (Homo sapiens, UniProt P00750); test: Inhibition of tPA (unknown origin) using chromogenic H-D-Ile-L-Pro-L-Arg-p-nitoraniline as substrate by […]
Tissue-type plasminogen activator, sequence (P00750 whole entry): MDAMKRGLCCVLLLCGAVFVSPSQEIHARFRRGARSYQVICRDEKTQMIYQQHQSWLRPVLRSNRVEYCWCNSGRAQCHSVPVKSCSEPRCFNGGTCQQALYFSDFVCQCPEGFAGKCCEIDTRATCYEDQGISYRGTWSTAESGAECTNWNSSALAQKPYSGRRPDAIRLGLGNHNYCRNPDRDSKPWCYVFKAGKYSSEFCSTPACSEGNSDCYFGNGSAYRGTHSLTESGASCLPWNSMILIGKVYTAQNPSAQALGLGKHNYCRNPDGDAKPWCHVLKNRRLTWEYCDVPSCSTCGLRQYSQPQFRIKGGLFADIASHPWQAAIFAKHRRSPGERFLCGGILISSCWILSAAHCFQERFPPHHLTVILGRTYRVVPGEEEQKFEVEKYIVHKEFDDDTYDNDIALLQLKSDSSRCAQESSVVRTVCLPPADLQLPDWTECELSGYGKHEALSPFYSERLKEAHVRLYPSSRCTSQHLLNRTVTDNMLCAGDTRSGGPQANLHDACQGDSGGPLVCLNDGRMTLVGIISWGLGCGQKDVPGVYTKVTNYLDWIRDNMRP

Plasminogen = Plasminogen (Homo sapiens, UniProt P00747); test: Inhibition of plasmin (unknown origin) using chromogenic H-D-Ile-L-Pro-L-Arg-p-nitoraniline as substrate by […]
Plasminogen, sequence (P00747 97-580 limits assumed): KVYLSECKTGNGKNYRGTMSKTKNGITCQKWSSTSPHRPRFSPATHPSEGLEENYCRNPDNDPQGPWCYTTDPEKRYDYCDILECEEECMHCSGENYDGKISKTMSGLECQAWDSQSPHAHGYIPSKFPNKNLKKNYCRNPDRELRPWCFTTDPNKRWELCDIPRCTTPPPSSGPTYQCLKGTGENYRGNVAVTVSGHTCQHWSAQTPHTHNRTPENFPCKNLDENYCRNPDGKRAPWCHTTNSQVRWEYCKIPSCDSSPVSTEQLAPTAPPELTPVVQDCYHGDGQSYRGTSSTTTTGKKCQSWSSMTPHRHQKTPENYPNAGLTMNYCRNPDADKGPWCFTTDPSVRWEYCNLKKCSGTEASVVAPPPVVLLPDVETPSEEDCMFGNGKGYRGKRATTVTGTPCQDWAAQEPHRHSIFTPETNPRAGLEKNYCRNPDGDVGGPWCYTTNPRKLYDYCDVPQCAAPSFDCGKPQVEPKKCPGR
Plasminogen, sequence (P00747 581-810 limits assumed): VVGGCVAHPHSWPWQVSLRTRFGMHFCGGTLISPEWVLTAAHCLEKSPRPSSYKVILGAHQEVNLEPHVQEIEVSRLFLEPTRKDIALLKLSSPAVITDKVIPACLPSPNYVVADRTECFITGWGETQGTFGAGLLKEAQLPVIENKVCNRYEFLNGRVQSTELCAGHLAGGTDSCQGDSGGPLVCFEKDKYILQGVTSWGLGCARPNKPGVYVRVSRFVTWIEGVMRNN

Prothrombin = Prothrombin (Homo sapiens, UniProt P00734); test: Inhibition of thrombin (unknown origin) using chromogenic H-D-Ile-L-Pro-L-Arg-p-nitoraniline as substrate by […]
Plasma kallikrein = Plasma kallikrein (Homo sapiens, UniProt P03952); test: Inhibition of human plasma kallikrein using chromogenic L-pyroGlu-L-Pro-L-Arg-p-nitroaniline as substrate by fluorescence assay
Plasma kallikrein, sequence (P03952 20-390 limits assumed): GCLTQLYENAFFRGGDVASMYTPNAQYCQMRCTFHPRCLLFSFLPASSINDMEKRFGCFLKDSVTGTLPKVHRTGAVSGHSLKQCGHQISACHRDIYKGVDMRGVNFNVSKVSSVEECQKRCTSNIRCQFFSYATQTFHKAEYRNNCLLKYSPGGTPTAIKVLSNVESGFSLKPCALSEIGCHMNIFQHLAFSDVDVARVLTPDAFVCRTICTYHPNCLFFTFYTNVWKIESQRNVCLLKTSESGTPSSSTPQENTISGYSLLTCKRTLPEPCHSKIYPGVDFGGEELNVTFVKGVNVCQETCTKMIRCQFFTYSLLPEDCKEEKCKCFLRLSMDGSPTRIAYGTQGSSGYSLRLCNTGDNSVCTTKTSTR
Plasma kallikrein, sequence (P03952 391-638 limits assumed): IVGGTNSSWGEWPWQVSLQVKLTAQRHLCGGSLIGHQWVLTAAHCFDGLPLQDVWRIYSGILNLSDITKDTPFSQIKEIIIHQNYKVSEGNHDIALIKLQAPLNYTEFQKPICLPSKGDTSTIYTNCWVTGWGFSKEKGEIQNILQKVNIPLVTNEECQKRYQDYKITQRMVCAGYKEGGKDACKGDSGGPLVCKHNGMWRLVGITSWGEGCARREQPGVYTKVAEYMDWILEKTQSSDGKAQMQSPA

Coagulation factor XI = Coagulation factor XI (Homo sapiens, UniProt P03951); test: Inhibition of factor 11a (unknown origin) using chromogenic L-pyroGlu-L-Pro-L-Arg-p-nitroaniline as substrate by […]
Coagulation factor XI, sequence (P03951 19-387 limits assumed): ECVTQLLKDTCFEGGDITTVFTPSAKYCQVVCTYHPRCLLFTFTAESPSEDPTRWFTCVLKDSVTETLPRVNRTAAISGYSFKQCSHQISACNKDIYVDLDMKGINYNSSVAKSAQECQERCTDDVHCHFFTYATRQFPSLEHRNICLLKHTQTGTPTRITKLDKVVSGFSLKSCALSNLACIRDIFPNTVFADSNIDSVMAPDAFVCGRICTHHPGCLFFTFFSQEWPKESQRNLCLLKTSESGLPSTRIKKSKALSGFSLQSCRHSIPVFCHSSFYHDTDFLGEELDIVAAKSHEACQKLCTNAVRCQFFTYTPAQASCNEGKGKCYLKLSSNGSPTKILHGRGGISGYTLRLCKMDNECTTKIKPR
Coagulation factor XI, sequence (P03951 388-625 limits assumed): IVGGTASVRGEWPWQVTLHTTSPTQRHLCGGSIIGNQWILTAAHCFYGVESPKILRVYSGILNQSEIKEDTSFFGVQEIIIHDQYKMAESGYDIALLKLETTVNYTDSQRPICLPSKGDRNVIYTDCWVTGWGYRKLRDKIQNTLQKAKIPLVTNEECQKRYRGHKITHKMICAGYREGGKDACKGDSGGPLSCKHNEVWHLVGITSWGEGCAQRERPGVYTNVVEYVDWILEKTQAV

Coagulation factor X = Coagulation factor X (Homo sapiens, UniProt P00742); test: Inhibition of factor 10a (unknown origin) using chromogenic H-D-Ile-L-Pro-L-Arg-p-nitoraniline as substrate by fluorescence assay
Coagulation factor X, sequence (P00742 41-179 limits assumed): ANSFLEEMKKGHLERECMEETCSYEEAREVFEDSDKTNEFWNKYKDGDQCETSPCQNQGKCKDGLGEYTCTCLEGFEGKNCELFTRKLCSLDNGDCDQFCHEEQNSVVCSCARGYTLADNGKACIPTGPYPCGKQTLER
Coagulation factor X, sequence (P00742 235-488 limits assumed): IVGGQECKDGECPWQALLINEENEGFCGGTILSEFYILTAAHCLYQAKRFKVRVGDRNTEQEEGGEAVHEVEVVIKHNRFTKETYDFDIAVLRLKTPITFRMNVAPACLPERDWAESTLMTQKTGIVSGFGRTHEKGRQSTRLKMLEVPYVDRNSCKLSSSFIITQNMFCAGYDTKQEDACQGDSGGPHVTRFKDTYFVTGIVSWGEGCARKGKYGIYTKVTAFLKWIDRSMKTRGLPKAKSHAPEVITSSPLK

[7] = target: Vitamin K-dependent protein C (Homo sapiens, UniProt P04070); test: Inhibition of activated protein C (unknown origin) using chromogenic L-pyroGlu-L-Pro-L-Arg-p-nitroaniline as substrate by fluorescence assay
Vitamin K-dependent protein C, sequence (P04070 43-197 limits assumed): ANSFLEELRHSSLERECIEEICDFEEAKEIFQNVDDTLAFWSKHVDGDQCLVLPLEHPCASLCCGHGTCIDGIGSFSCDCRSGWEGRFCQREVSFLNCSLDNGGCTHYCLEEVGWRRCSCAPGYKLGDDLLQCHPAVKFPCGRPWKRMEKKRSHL
Vitamin K-dependent protein C, sequence (P04070 212-461 limits assumed): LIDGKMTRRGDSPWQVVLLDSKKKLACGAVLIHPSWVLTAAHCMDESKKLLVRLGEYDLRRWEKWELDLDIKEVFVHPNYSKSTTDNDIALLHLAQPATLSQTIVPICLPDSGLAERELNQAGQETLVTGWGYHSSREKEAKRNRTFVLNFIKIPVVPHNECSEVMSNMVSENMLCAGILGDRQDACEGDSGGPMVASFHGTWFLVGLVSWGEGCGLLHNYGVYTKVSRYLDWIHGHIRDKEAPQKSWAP

MDA-MB-231 = test: Cytotoxicity against human MDA-MB-231 cells assessed as reduction in cell viability after 48 hrs by CellTiter 96 Aqueous One solution cell proliferation assay; assay type: functional, cell-based; settings: MDA-MB-231, 48 h
Summary of the method: (§5)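 Cells grown in DMEM high glucose with 10% heat-inactivated FCS, seeded at 5000/well and left 18 h. Compounds added at 1 nM–100 µM final (0.2% vehicle), n = 4 wells per concentration, with colour blanks. After 48 h, MTS reagent added for 2 h and A490 read. IC50 from a variable-slope sigmoidal fit.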

HepG2 = test: Cytotoxicity against human HepG2 cells assessed as reduction in cell viability after 48 hrs by CellTiter 96 Aqueous One solution cell proliferation assay; assay type: functional, cell-based; settings: HepG2, 48 h; summary of the method: as §5
HEK293 = test: Cytotoxicity against HEK293 cells assessed as reduction in cell viability after 48 hrs by CellTiter 96 Aqueous One solution cell proliferation assay; assay type: cell-based; settings: Homo sapiens, HEK293, 48 h; summary of the method: as §5
HT-1080 [8] = test: Cytotoxicity against human HT1080 cells assessed as reduction in cell viability after 48 hrs by CellTiter 96 Aqueous One solution cell proliferation assay; assay type: functional, cell-based; settings: HT-1080, 48 h; summary of the method: as §5
[9] = target: ENaC alpha subunit (epithelial sodium channel subunit alpha) (Homo sapiens, UniProt P37088); test: as §1; assay type: cell-based; settings: HEK293 cells expressing recombinant human ENaC alpha subunit; summary of the method: as §2
[10] = target: ENaC beta subunit (epithelial sodium channel subunit beta) (Homo sapiens, UniProt P51168); test: as §3; assay type: cell-based; settings: HEK293 cells expressing recombinant human ENaC beta subunit; summary of the method: as §2
[11] = target: ENaC gamma subunit (epithelial sodium channel subunit gamma) (Homo sapiens, UniProt P51170); test: as §4; assay type: cell-based; settings: HEK293 cells expressing recombinant human ENaC gamma subunit; summary of the method: as §2
HT-1080 [12] = test: Antimetastatic activity against luciferase-tagged human HT1080 cells xenografted in NOD.Cg-Prkdc<scid>-IL2rg<tm1Wjl>SzJAusb mouse assessed as inhibition of late-stage lung metastasis at 7.5 mg/kg/day, ip administered from day -1 to day 20 measured day 21
Homo sapiens = test: Antimetastatic activity against human PSC xenografted in BALB/c nu/nu mouse co-implanted with human AsPC1 cells assessed as reduction in metastasis lesions in liver at 75 mg/kg, po administered twice per week via gavage measured after 28 days post first dose by microscopic analysis; assay type: functional, organism-based
Summary of the method: (§6)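 Female athymic BALB/c nu/nu mice, 6–8 weeks old. 1×10^6 AsPC-1 and 1×10^6 human pancreatic stellate cells in 50 µL PBS injected into the pancreatic tail. Treatment randomized on day 7 (n = 4/group) for 4 weeks: 10 mg/kg/day ip in 50 mM sodium acetate pH 5.5/10% DMSO/1% Kolliphor HS-15, or gemcitabine 75 mg/kg by oral gavage twice weekly, or vehicle. At kill, liver scored for visible macrometastases, fixed in formalin, and 4 µm sections stained with H&E. Chi-square test.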

ASPC1 = test: Antimetastatic activity against human AsPC1 cells xenografted in BALB/c nu/nu mouse co-implanted with human PSC assessed as reduction in metastasis lesions in liver at 75 mg/kg, po administered twice per week via gavage measured after 28 days post first dose by microscopic analysis; assay type: functional, organism-based; summary of the method: as §6
Trypsin = Trypsin (Homo sapiens, UniProt P07477+P07478+P35030); test: Inhibition of trypsin (unknown origin) at 10 nM to 33.3 uM after 30 mins by gel-based ABPP assay; assay type: protein assay
[13] = target: T1, Urokinase-type plasminogen activator; test: Inhibition of human kidney uPA after 30 mins by gel-based ABPP assay

Row | SMILES | Ki [1] [µM] | inhibition (INH) [2] | inhibition (INH) [3] | inhibition (INH) [4] | IC50 (MDA-MB-231) [µM] | IC50 (HepG2) [µM] | IC50 (HEK293) [µM] | IC50 (HT-1080 [8]) [µM] | also measured
1 | N=C(N)NC(=O)c1nc(-c2ccc(C(F)(F)F)cc2)c(N2CCCCCC2)nc1N | 4.26 | Not Active | Not Active | Not Active | – | – | – | – | –
2 | N=C(N)NC(=O)c1nc(-c2cc3c(F)cccc3o2)c(N2CCCCCC2)nc1N | 0.088 | – | – | – | 3.2 | 68.4 | 12 | 2.1 | IC50 [5]: 0.43 µM; IC50 [6]: > 20 µM; IC50 (Plasminogen): > 20 µM; IC50 (Prothrombin): > 20 µM; IC50 (Plasma kallikrein): 16.7 µM; IC50 (Coagulation factor XI): 23.3 µM; IC50 (Coagulation factor X): > 50 µM; IC50 [7]: > 50 µM
3 | N=C(N)NC(=O)c1nc(Cl)c(N)nc1N [AMILORIDE] | – | – | – | – | – | – | – | – | inhibition at 5 min, 10 µM [9]: 68%; inhibition at 5 min, 10 µM [10]: 68%; inhibition at 5 min, 10 µM [11]: 68%; inhibition (HT-1080 [12]): inactive
4 | N=C(N)NC(=O)c1nc(-c2cc3ccccc3[nH]2)c(N2CCCCCC2)nc1N | 5.67 | Not Active | Not Active | Not Active | – | – | – | – | –
5 | Nc1ccn([C@@H]2O[C@H](CO)[C@@H](O)C2(F)F)c(=O)n1 | – | – | – | – | – | – | – | – | Activity (Homo sapiens): Active; Activity (ASPC1): Active
6 | N=C(N)NC(=O)c1nc(-c2cncnc2)c(N2CCCCCC2)nc1N | 0.108 | Not Active | Not Active | Not Active | > 100 | > 100 | > 100 | 37.1 | inhibition (Trypsin): Active; inhibition [13]: Active

— ChEMBL document CHEMBL4196166 (J Med Chem, 2018)
